The values that follow come from ChEMBL document CHEMBL1132244, “Benzodiazepine receptor ligands. 4. Synthesis and pharmacological evaluation of 3-heteroaryl-8-chloropyrazolo[5,1-c][1,2,4] benzotriazine 5-oxides” (J Med Chem, 1999).

The target in series [1] is T1, GABA-A receptor; anion channel (Bos taurus) (UniProt P10063+P08220+P20237+P08219+P10064+P22300). Put plainly: Percentage inhibition of [3H]Ro-151788 binding to GABA-A benzodiazepine receptor in bovine brain membrane at 10 uM. In kind it is cell membranes. Summed up: (§1)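 Washed bovine cerebral cortex membranes, with endogenous GABA removed by Triton X-100/37 °C washes, incubated with ~0.2 nM [3H]Ro15-1788 (Kd 0.60 nM) in 50 mM Tris-citrate pH 7.4 for 90 min at 0 °C, then filtered. Nonspecific binding defined with 10 μM diazepam. Screening at 10 μM; Ki from IC50 by Cheng–Prusoff; five determinations, mean ± SEM.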

In series [2] the test system is Mus musculus. Put plainly: (§2) Anticonvulsant activity against MES-induced hindlimb extension at 100 mg/kg dose. In kind it is functional.
Series [3] deals with Mus musculus. Put plainly: (§3) Anticonvulsant activity against MES-induced hindlimb extension at 10 mg/kg dose. It counts as functional.
Series [4] relates to Mus musculus. Put plainly: (§4) Anticonvulsant activity against MES-induced hindlimb extension at 30 mg/kg dose. In kind it is functional.
The test system of series [5] is Mus musculus. In words: Muscle relaxant effect measured by rotarod test at 10 mg/Kg dose in mice. It counts as functional. Summed up: (§5)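 Motor coordination on the rota rod in male Swiss-Webster mice (22–26 g) after oral dosing in 1% CMC (10 mL/kg), tested 30 min post-dose. Student's t-test.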
For series [6], the system named is Mus musculus. Put plainly: Muscle relaxant effect measured by rotarod test at 100 mg/Kg dose in mice. In kind it is functional. Summed up: as §5
In series [7] the test system is Mus musculus. Put plainly: Anticonvulsant activity against PTZ induced atacks at 100 mg/kg dose. In kind it is functional.
Series [8] deals with Mus musculus. Put plainly: Antianxiety activity was measured based on light/dark box thus calculated no of crosses of mice at 10 mg/kg dose. In kind it is functional. A digest of the protocol: (§6)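 Male Swiss-Webster mice, 22–26 g, dosed orally with drug or 1% CMC vehicle (10 mL/kg), placed 30 min later in the centre of the lit side of a two-compartment light/dark box (60-W bulb 400 mm above the white floor). Time in the lit side and number of crossings counted over 5 min. Student's t-test.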

In series [9] the test system is Mus musculus. In words: Antianxiety activity was measured based on light/dark box thus calculated % time in light of mice at 30 mg/kg dose. It counts as functional. A digest of the protocol: as §6
Series [10] deals with Mus musculus. In words: Antianxiety activity was measured based on light/dark box thus calculated no of crosses of mice at 100 mg/kg dose. In kind it is functional. A digest of the protocol:
as §6

In series [11] the test system is Mus musculus. In words: Anticonvulsant activity against PTZ induced atacks at 30 mg/kg dose. It counts as functional.
Series [12] concerns Mus musculus. The description is as §2. It counts as organism-based. Set-up: dose 100 mg/kg. As to conditions: in vivo. A digest of the protocol:
(§7)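 Male Swiss-Webster mice (22–26 g) received drug in 1% CMC (10 mL/kg) 30 min before maximal electroshock through transcorneal electrodes (40 mA, 50 Hz, 0.2 s). The end point was tonic hindlimb extension, and lethality was also noted. The incidence of non-convulsing mice was analysed by χ² test.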

Series [13] addresses T1, GABA-A receptor; anion channel (Bos taurus). Put plainly: The GABA ratio (GR) = IC50 compound + 10 uM GABA, performed in five independent experiments was calculated for the compound. In kind it is protein-complex assay. Summed up: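 [3H]Ro15-1788 displacement from GABA-depleted bovine cortex membranes (0.2 nM ligand, 90 min, 0 °C, Tris-citrate pH 7.4). IC50 measured without and with 10 μM GABA and the ratio taken; five independent experiments.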

Series [14] relates to Mus musculus. Put plainly: Muscle relaxant effect measured by rotarod test at 30 mg/Kg dose in mice. It counts as functional. Summed up: as §5
For orientation: Falling from the rotarod earlier than controls is read as motor impairment.

In series [15] the test system is Mus musculus. In words: Antianxiety activity was measured based on light/dark box thus calculated no of crosses of mice at 30 mg/kg dose. It counts as functional. Summed up: as §6
Series [16] has as its system Mus musculus. Described as §3. In kind it is ADME, organism-based. Set-up: dose 10 mg/kg. As to conditions: in vivo. Summed up:
as §7

For series [17], the system named is Mus musculus. Put plainly: Antianxiety activity was measured based on light/dark box thus calculated % time in light of mice at 10 mg/kg dose. In kind it is functional. A digest of the protocol: as §6
The test system of series [18] is Mus musculus. In words: Antianxiety activity was measured based on light/dark box thus calculated % time in light of mice at 100 mg/kg dose. It counts as functional. A digest of the protocol:
as §6

Series [19] has as its target GABA-A receptor; anion channel. Put plainly: Displacement of [3H]Ro-151788 from GABA-A benzodiazepine receptor of bovine brain membranes. It counts as cell membranes, Bos taurus. Summed up:
as §1
Background: Loss of bound radioactivity is the signal in a displacement assay; it reports binding, not function.

In series [20] the test system is Mus musculus. Described as §4. Set-up: dose 30 mg/kg. It counts as ADME, organism-based. As to conditions: in vivo. Summed up: as §7
The subject of series [21] is Mus musculus. In words: Anticonvulsant activity against PTZ induced attacks at 10 mg/kg dose. It counts as functional.
Series [22] relates to Mus musculus. Put plainly: Anticonvulsant activity against PTZ induced seizures at 100 mg/kg dose with 1 mg/kg Diazepam. It counts as functional.
Series [23] concerns Mus musculus. In words: Anticonvulsant activity against PTZ induced seizures in mice at 100 mg/kg dose with 0.3 mg/kg Diazepam. In kind it is functional.
The test system of series [24] is Mus musculus. Put plainly: Antianxiolytic activity in mice as percent time in light of light/dark box at 100 mg/kg 13c and 1 mg/kg Diazepam. It counts as functional.
The subject of series [25] is Mus musculus. Put plainly: Muscle relaxant effect in rotarod test at 100 mg/kg 13c and 1 mg/kg Diazepam. It counts as functional.
In series [26] the test system is Mus musculus. Put plainly: Muscle relaxant effect in rotarod test at 100 mg/kg 13c and 0.3 mg/kg Diazepam. In kind it is functional.
The subject of series [27] is Mus musculus. In words: Antianxiolytic activity in mice as no of crosses on light/dark box at 100 mg/kg 13c and 1 mg/kg Diazepam. It counts as functional.
In series [28] the test system is Mus musculus. In words: Anticonvulsant activity against PTZ induced atacks at 100 mg/kg dose Flumazenil and 0.3 mg/kg Diazepam. In kind it is functional. Summed up: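 Male Swiss-Webster mice (22–26 g) received drug in 1% CMC (10 mL/kg) 30 min before the test, or flumazenil 40 min before. Pentylenetetrazole was then given at 75 mg/kg sc, and generalized tonic-clonic seizures were scored over the following 30 min. The incidence of non-convulsing mice was analysed by χ² test.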

Series [29] has as its system Mus musculus. In words: Antianxiety activity was measured based on light/dark box thus calculated % time in light of mice at 100 mg/kg dose Flumazenil and 1 mg/kg Diazepam. It counts as functional.
Series [30] has as its system Mus musculus. In words: Antianxiety activity was measured based on light/dark box thus calculated no of crosses of mice at 100 mg/kg dose Flumazenil and 1 mg/kg Diazepam. In kind it is functional.
In series [31] the test system is Mus musculus. Put plainly: Muscle relaxant effect measured by rotarod test at 100 mg/kg dose Flumazenil and 0.3 mg/kg Diazepam. In kind it is functional.
The subject of series [32] is Mus musculus. In words: The percentage time in light by the animals was calculated for the compound at a dose of 0.3 mg/kg in the light/dark box experiment. It counts as functional.
In series [33] the test system is Mus musculus. Put plainly: Muscle relaxant effect measured by rotarod test at 3 mg/Kg dose in mice. It counts as functional.
The test system of series [34] is Mus musculus. In words: Muscle relaxant effect measured by rotarod test at 0.1 mg/Kg dose in mice. In kind it is functional.
Series [35] relates to Mus musculus. In words: The percentage time in light by the animals was calculated for the compound at a dose of 3 mg/kg in the light/dark box experiment. In kind it is functional.
The test system of series [36] is Mus musculus. In words: The antianxiety activity for the compound at a dose of 1 mg/kg was evaluated as number of crosses by mice in the light/dark box experiment. In kind it is functional.
Series [37] has as its system Mus musculus. In words: The antianxiety activity for the compound at a dose of 3 mg/kg was evaluated as number of crosses by mice in the light/dark box experiment. It counts as functional.
Series [38] concerns Mus musculus. Put plainly: Muscle relaxant effect measured by rotarod test at 0.3 mg/Kg dose in mice. It counts as functional.
Series [39] relates to Mus musculus. Put plainly: Muscle relaxant effect measured by rotarod test at 1 mg/Kg dose in mice. In kind it is functional.
Series [40] relates to Mus musculus. Put plainly: The percentage time in light by the animals was calculated for the compound at a dose of 1 mg/kg in the light/dark box experiment*** indicates P<0.001. In kind it is functional.
The test system of series [41] is Mus musculus. In words: The antianxiety activity for the compound at a dose of 0.3 mg/kg was evaluated as number of crosses by mice in the light/dark box experiment. p<0.05. In kind it is functional.

A word on the inhibition: it is the change of the read-out against control, counted positive when it falls. In the case of `O=C(N/C=N/O)c1cnn2c1n[n+]([O-])c1ccc(Cl)cc12`, the inhibition in series [1] amounted to 0%.

Broadly, the Ki is a measure of affinity in units of concentration, obtained from inhibition or displacement. A higher Ki goes with a looser hold on the target. With `[O-][n+]1nc2c(-c3ccsc3)cnn2c2cc(Cl)ccc21`, in [1], the inhibition is 100%. For the same compound, the values for the Extension in the series on Mus musculus [2], with Mus musculus [3] and with Mus musculus [4] were 27.3%, 14.3% and 33.3%, respectively. In addition, the No. of falls in the series on Mus musculus [5] is reported as 0.43; in the series on Mus musculus [6], 0.15; with Mus musculus [14], 0.08. For the same compound, the Atttacks in the series with Mus musculus [7] is 46.1%; in the series with Mus musculus [11] it was 61.5%; in the series with Mus musculus [21] it was 18.2%. Besides, the No. of crosses is 16.3 with Mus musculus [8], 15.3 in the series with Mus musculus [10] and 19 in the series on Mus musculus [15]. The figures for the Time in flight in the series on Mus musculus [9], with Mus musculus [17] and in the series on Mus musculus [18] were 104.3%, 94.2% and 107.4%, respectively. Moreover, the Lethality is given as 18.2% in the series on Mus musculus [12], 28.6% with Mus musculus [16] and 22.2% in the series on Mus musculus [20]. Besides, the GR in [13] was 1.23. In series [19], this compound yielded a Ki of 36.3 nM.

With `Cc1nc(-c2cnn3c2n[n+]([O-])c2ccc(Cl)cc23)nn1C`, the inhibition in series [1] turned out to be 0%.

As to `CN1C(=O)CN=C(c2ccccc2)c2cc(Cl)ccc21.[O-][n+]1nc2c(-c3cccs3)cnn2c2cc(Cl)ccc21`, the values for the Atttacks with Mus musculus [22] and in the series on Mus musculus [23] were 100% and 50%, respectively. This compound also returned a Time in flight in the series with Mus musculus [24] of 130.9%. Further, the No. of falls in the series on Mus musculus [25] was 0.17; with Mus musculus [26], 0.5. Also, the No. of crosses with Mus musculus [27] is listed as 26.6.

On to `Cc1n[nH]c(-c2cnn3c2n[n+]([O-])c2ccc(Cl)cc23)n1`, for which the inhibition in series [1] turned out to be 15.2%.

In turn, `O=CNC(=O)c1cnn2c1n[n+]([O-])c1ccc(Cl)cc12` registered an inhibition in series [1] of 85.5%. Moreover, the Ratio in [13] is 2.07. Besides, in [19], the affinity, expressed as Ki, was 844 nM.

As to `C/C(=N\C(=O)c1cnn2c1n[n+]([O-])c1ccc(Cl)cc12)N(C)C`, in series [1], the inhibition was determined as 58.5%.

As for `CCOC(=O)c1ncn2c1CN(C)C(=O)c1cc(F)ccc1-2.CN1C(=O)CN=C(c2ccccc2)c2cc(Cl)ccc21`, the Atttacks in the series with Mus musculus [28] worked out at 14.2%. For the same compound, in the series with Mus musculus [29], the Time in flight is 104.1%. Besides, in the series with Mus musculus [30], the No. of crosses was 18.6. Besides, in the series on Mus musculus [31], the No. of falls came out at 0.46.

In series [1], `CN(C)/C=N/C(=O)c1cnn2c1n[n+]([O-])c1ccc(Cl)cc12` registered an inhibition of 48.9%.

As to `CN1C(=O)CN=C(c2ccccc2)c2cc(Cl)ccc21` [DIAZEPAM], the Time in light in the series with Mus musculus [32] is reported as 95.5%; with Mus musculus [35], 211.1%; in the series with Mus musculus [40], 144.9%. Also, the No. of falls in the series on Mus musculus [33] was determined as 1.4; with Mus musculus [34] it was 0.23; in the series on Mus musculus [38], 0.56; with Mus musculus [39], 0.73. The No. of crosses with Mus musculus [36] is 28.5; in the series with Mus musculus [37] it was 16.5; in the series on Mus musculus [41] it was 22.
